Experimental data published in ChEMBL document CHEMBL1132374, “Sulfonamidopyrrolidinone factor Xa inhibitors: potency and selectivity enhancements via P-1 and P-4 optimization” (J Med Chem, 1999).

Columns and labels:
Prothrombin = Prothrombin (Homo sapiens, UniProt P00734); experiment: Inhibition of human coagulation factor II
In short: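 Human thrombin, final 1 nM, in 0.05 M Tris, 0.15 M NaCl, 0.1% PEG-8000, pH 7.5, room temperature. Inhibitor preincubated with enzyme 30 min, then reaction started with Pefachrome TH (50 µM final). p-Nitroanilide release read continuously at 405 nm for 5 min, under 10% substrate consumed. IC50 taken from initial velocities; apparent Ki by Cheng-Prusoff, assuming competitive inhibition.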

Coagulation factor X = Coagulation factor X (Homo sapiens, UniProt P00742); experiment: Inhibition of human coagulation factor Xa
[1] = target: Tissue factor (Homo sapiens) (UniProt P13726); experiment: (§1) Activated partial thromboplastin time measured; format: functional
In short: (§2)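 Citrated human, dog (mongrel) and rat (Sprague-Dawley) plasma, freshly thawed, mixed 1:1 with compound dilutions. Clotting started on an automatic coagulation timer with actin-activated cephaloplastin reagent and 0.035 M CaCl2. Value is the concentration that doubles plasma clotting time.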

[2] = as §1; format: ADME; in short: as §2

Sequence of Coagulation factor X (P00742 41-179 limits assumed): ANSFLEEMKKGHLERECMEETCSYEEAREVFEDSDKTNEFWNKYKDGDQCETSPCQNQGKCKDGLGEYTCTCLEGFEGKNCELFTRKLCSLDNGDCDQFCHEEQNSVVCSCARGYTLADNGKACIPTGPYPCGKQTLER
Sequence of Coagulation factor X (P00742 235-488 limits assumed): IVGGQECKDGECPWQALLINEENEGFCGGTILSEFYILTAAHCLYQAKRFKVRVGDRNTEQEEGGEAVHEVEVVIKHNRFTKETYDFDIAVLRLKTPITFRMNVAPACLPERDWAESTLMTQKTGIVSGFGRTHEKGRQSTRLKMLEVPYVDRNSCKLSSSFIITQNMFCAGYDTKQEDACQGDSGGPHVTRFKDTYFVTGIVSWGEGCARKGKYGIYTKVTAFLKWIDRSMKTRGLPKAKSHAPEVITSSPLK
Sequence of Tissue factor (Homo sapiens) (P13726 whole entry): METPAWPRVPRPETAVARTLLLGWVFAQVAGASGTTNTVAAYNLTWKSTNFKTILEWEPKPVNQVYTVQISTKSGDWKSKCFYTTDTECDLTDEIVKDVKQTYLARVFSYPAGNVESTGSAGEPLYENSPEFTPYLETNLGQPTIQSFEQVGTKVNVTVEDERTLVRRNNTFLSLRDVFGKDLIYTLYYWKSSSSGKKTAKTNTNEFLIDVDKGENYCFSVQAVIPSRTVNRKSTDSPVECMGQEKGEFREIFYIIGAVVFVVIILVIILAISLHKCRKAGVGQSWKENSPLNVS

SMILES	Ki (Prothrombin)	Ki (Coagulation factor X)	APTT [1]	APTT [2]
Cn1ccnc1-c1ccc(S(=O)(=O)N[C@H]2CCN(Cc3cccc(C(=N)N)c3)C2=O)cc1	> 4000 nM	2600 nM		
COc1ccc2ccc(S(=O)(=O)N[C@H]3CCN(Cc4cc(C(=N)N)ccc4O)C3=O)cc2c1	206 nM	3 nM		
COc1nccc(-c2ccc(S(=O)(=O)N[C@H]3CCN(Cc4cccc(C(=N)N)c4)C3=O)s2)n1	> 4000 nM	150 nM		
N=C(N)c1cccc(CN2CC[C@H](NS(=O)(=O)c3ccc(-c4ccccc4)cc3)C2=O)c1	> 4000 nM	160 nM		
COC(=O)COc1ccc(C(=N)N)cc1CN1CC[C@H](NS(=O)(=O)c2ccc3ccc(OC)cc3c2)C1=O	263 nM	8 nM		
C[n+]1ccc(-c2ccc(S(=O)(=O)N[C@H]3CCN(Cc4cccc(C(=N)N)c4)C3=O)cc2)cc1	> 4000 nM	130 nM		
N=C(N)c1ccc(N)c(CN2CC[C@H](NS(=O)(=O)c3ccc(-c4cccnc4)s3)C2=O)c1	2600 nM	6 nM		
N=C(N)c1cccc(CN2CC[C@H](NS(=O)(=O)c3ccc(-c4ccon4)s3)C2=O)c1	> 4000 nM	49 nM		
N=C(N)c1ccc(O)c(CN2CC[C@H](NS(=O)(=O)c3ccc(-c4cccnc4)s3)C2=O)c1	2800 nM	2 nM	0.32 µM	
COc1ccc2ccc(S(=O)(=O)N(C)[C@H]3CCN(Cc4cc(C(=N)N)ccc4NC(C)=O)C3=O)cc2c1	> 4000 nM	919 nM		
COc1ccc2ccc(S(=O)(=O)N[C@H]3CCN(Cc4cc(C(=N)N)ccc4OCC(=O)O)C3=O)cc2c1	> 4000 nM	1300 nM		
COc1ccc2ccc(S(=O)(=O)N(C)[C@H]3CCN(Cc4cc(C(=N)N)ccc4N)C3=O)cc2c1	201 nM	4 nM		
COc1ccc2ccc(S(=O)(=O)N[C@H]3CCN(Cc4ccc(O)c(C(=N)N)c4)C3=O)cc2c1	> 4000 nM	983 nM		
N=C(N)c1cccc(CN2CC[C@H](NS(=O)(=O)c3ccc(-c4cc[n+]([O-])cc4)cc3)C2=O)c1	> 4000 nM	330 nM		
N=C(N)c1ccc(F)c(CN2CC[C@H](NS(=O)(=O)c3ccc(-c4cccnc4)s3)C2=O)c1	4000 nM	130 nM		
COc1ccc2ccc(S(=O)(=O)N(C)[C@H]3CCN(Cc4csc(C(=N)N)c4)C3=O)cc2c1				1.5 µM
N=C(N)c1ccc(O)c(CN2CC[C@H](NS(=O)(=O)c3ccc(-c4ccon4)s3)C2=O)c1	2220 nM	3 nM		
COc1ccc2ccc(S(=O)(=O)N[C@H]3CCN(Cc4cc(N)cc(C(=N)N)c4)C3=O)cc2c1	> 4000 nM	1200 nM		
N=C(N)c1cccc(CN2CC[C@H](NS(=O)(=O)c3ccc(-c4cccnc4)cc3)C2=O)c1	1960 nM	210 nM		
N=C(N)c1cccc(CN2CC[C@H](NS(=O)(=O)c3ccc(-c4ccccn4)cc3)C2=O)c1	4000 nM	150 nM		
COc1ccc2ccc(S(=O)(=O)N(C)[C@H]3CCN(Cc4cccc(C(=N)N)c4)C3=O)cc2c1	1050 nM			
N=C(N)c1cccc(CN2CC[C@H](NS(=O)(=O)c3ccc(-c4ccncc4)s3)C2=O)c1	3000 nM			
COc1ccc2ccc(S(=O)(=O)N[C@H]3CCN(Cc4cccc(C(=N)N)c4)C3=O)cc2c1	1430 nM			
N=C(N)c1ccc(N)c(CN2CC[C@H](NS(=O)(=O)c3ccc(-c4ccon4)s3)C2=O)c1	2230 nM	7 nM		
COc1ccc2ccc(S(=O)(=O)N[C@H]3CCN(Cc4cc(C(=N)N)ccc4N)C3=O)cc2c1	278 nM	6 nM		
N=C(N)c1cccc(CN2CC[C@H](NS(=O)(=O)c3ccc(-c4cccnc4)s3)C2=O)c1	> 4000 nM	41 nM		
N=C(N)c1cccc(CN2CC[C@H](NS(=O)(=O)c3ccc(-c4ccncc4)cc3)C2=O)c1	> 4000 nM	130 nM		
N=C(N)c1cccc(CN2CC[C@H](NS(=O)(=O)c3ccc(-c4ccccn4)s3)C2=O)c1	> 4000 nM	140 nM		
